# In ChEMBL document CHEMBL1629645 (Antimicrob Agents Chemother, 2009):
# Activity calls are given as the source filed them. The rule behind the calls is not given here.
# What was measured:
# Staphylococcus aureus [1] = experiment: Antibacterial activity against methicillin-resistant Staphylococcus aureus ATCC 43300 infected in Albino guiena pig assessed as cure rate at 25 mg/kg measured on day 10 postinfection; assay type: functional, organism-based; parameters: dose 25 mg/kg
# Method in brief: (§1)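 Male albino guinea pigs, 550–600 g, with four subcutaneous perforated Teflon cages each. Cages infected with 2 × 10^4 CFU MRSA. Intraperitoneal treatment from 24 h post-infection, every 12 h for 4 days (8 doses), ≥3 animals per group. Explanted cages incubated in TSB at 37°C for 48 h, then plated. Cure is the share of cages without MRSA growth.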
# [2] = AUC (0 to 24 hrs) in cage fluid of Albino guiena pig at 25 mg/kg, ip; assay type: ADME, organism-based, Cavia porcellus; parameters: time < 24 hr, dose 25 mg/kg, route intraperitoneal; conditions: guinea pig
# Staphylococcus aureus [3] = experiment: Antibacterial activity against methicillin-resistant Staphylococcus aureus ATCC 43300 infected in Albino guiena pig assessed as inhibition of bacterial growth in cage fluid at 75 mg/kg measured on day 10 postinfection compared to the bacterial growth on day 1; assay type: functional, organism-based; parameters: dose 75 mg/kg
# Method in brief: (§2)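 Guinea pig subcutaneous cage model infected with 2 × 10^4 CFU MRSA. Intraperitoneal dosing every 12 h for 4 days, starting day 1. Cage-fluid CFU counted on day 1, day 4 (before last dose) and day 10. Δlog10 CFU/ml is day 4 or day 10 minus day 1. Quantification limit 1,000 CFU/ml; negatives set to 3 log10. Median and IQR.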
# Staphylococcus aureus [4] = experiment: Antibacterial activity against methicillin-resistant Staphylococcus aureus ATCC 43300 during logarithmic growth phase by macrodilution method; assay type: functional
# [5] = Cmin in cage fluid of Albino guiena pig at 75 mg/kg, ip after 12 hrs; assay type: ADME, organism-based, Cavia porcellus; parameters: dose 75 mg/kg, route intraperitoneal; conditions: guinea pig, read-out: Cmin
# Method in brief: (§3)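 Noninfected male albino guinea pigs (550–600 g) carrying subcutaneous Teflon cages, verified sterile, received one intraperitoneal dose. Cage fluid was aspirated at 1–24 h, two cages per animal, three animals per dose, centrifuged and stored at −20°C. Levels were read by agar diffusion bioassay (S. aureus ATCC 29213; standards in 31% guinea pig serum; limit 1.25 µg/ml). Per-animal parameters are given as mean ± SD; Cmin is the 12 h trough.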
# [6] = Cmax in cage fluid of Albino guiena pig at 25 mg/kg, ip after 3 hrs; assay type: ADME, organism-based, Cavia porcellus, Interstitial fluid; parameters: dose 25 mg/kg, route intraperitoneal; conditions: guinea pig; method in brief: as §3
# Staphylococcus aureus [7] = experiment: Antibacterial activity against methicillin-resistant Staphylococcus aureus ATCC 43300 infected in Albino guiena pig assessed as no. of culture-negative cage fluid samples at 75 mg/kg measured on day 4 postinfection; assay type: functional
# Method in brief: (§4)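 Same guinea pig cage infection and intraperitoneal 4-day, twice-daily regimen. Cage fluid cultured on day 4 and day 10. Result is the number of cage fluid samples without detectable MRSA growth over the total cages per group.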
# [8] = Cmax in cage fluid of Albino guiena pig at 50 mg/kg, ip after 3 hrs; assay type: ADME, organism-based, Cavia porcellus, Interstitial fluid; parameters: dose 50 mg/kg, route intraperitoneal; conditions: guinea pig; method in brief: as §3
# Staphylococcus aureus [9] = experiment: Antibacterial activity against methicillin-resistant Staphylococcus aureus ATCC 43300 infected in Albino guiena pig assessed as no. of culture-negative cage fluid samples at 50 mg/kg measured on day 4 postinfection; assay type: functional; method in brief: as §4
# [10] = Tmax in cage fluid of Albino guiena pig at 25 mg/kg, ip; assay type: ADME, organism-based, Cavia porcellus; parameters: dose 25 mg/kg, route intraperitoneal; conditions: guinea pig; method in brief: as §3
# Staphylococcus aureus [11] = experiment: Antibacterial activity against methicillin-resistant Staphylococcus aureus ATCC 43300 infected in Albino guiena pig assessed as cure rate at 50 mg/kg measured on day 4 postinfection; assay type: functional, organism-based; parameters: dose 50 mg/kg; method in brief: as §1
# [12] = Half life in cage fluid of Albino guiena pig at 25 mg/kg, ip; conditions: guinea pig
# [13] = Half life in cage fluid of Albino guiena pig at 50 mg/kg, ip; conditions: guinea pig
# Staphylococcus aureus [14] = experiment: Antibacterial activity against methicillin-resistant Staphylococcus aureus ATCC 43300 infected in Albino guiena pig assessed as decrease in planktonic bacterial counts in cage fluid at 75 mg/kg after measured on day 10 postinfection; assay type: functional; method in brief: as §2
# [15] = Tmax in cage fluid of Albino guiena pig at 50 mg/kg, ip; assay type: ADME, organism-based, Cavia porcellus; parameters: dose 50 mg/kg, route intraperitoneal; conditions: guinea pig; method in brief: as §3
# Staphylococcus aureus [16] = experiment: Antibacterial activity against methicillin-resistant Staphylococcus aureus ATCC 43300 by macrodilution method; assay type: functional
# Method in brief: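 Broth macrodilution MIC in Mueller-Hinton broth per CLSI. Inoculum 1 × 10^5 to 5 × 10^5 CFU/ml. Ten twofold drug dilutions, 18 h at 37°C without shaking. MIC is the lowest concentration with no visible growth. Triplicate.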
# [17] = Tmax in cage fluid of Albino guiena pig at 75 mg/kg, ip; assay type: ADME, organism-based, Cavia porcellus; parameters: dose 75 mg/kg, route intraperitoneal; conditions: guinea pig; method in brief: as §3
# [18] = Cmin in cage fluid of Albino guiena pig at 25 mg/kg, ip after 12 hrs; assay type: ADME, organism-based, Cavia porcellus; parameters: dose 25 mg/kg, route intraperitoneal; conditions: guinea pig, read-out: Cmin; method in brief: as §3
# Staphylococcus aureus [19] = experiment: Antibacterial activity against methicillin-resistant Staphylococcus aureus ATCC 43300 infected in Albino guiena pig assessed as no. of culture-negative cage fluid samples at 50 mg/kg measured on day 10 postinfection; assay type: functional; method in brief: as §4
# Staphylococcus aureus [20] = experiment: Antibacterial activity against methicillin-resistant Staphylococcus aureus ATCC 43300 infected in Albino guiena pig assessed as decrease in planktonic bacterial counts in cage fluid at 50 mg/kg measured on day 4 postinfection; assay type: functional; method in brief: as §2
# Staphylococcus aureus [21] = experiment: Antibacterial activity against methicillin-resistant Staphylococcus aureus ATCC 43300 infected in Albino guiena pig assessed as no. of culture-negative cage fluid samples at 25 mg/kg measured on day 4 postinfection; assay type: functional; method in brief: as §4
# Staphylococcus aureus [22] = experiment: Antibacterial activity against methicillin-resistant Staphylococcus aureus ATCC 43300 during stationary growth phase by macrodilution method; assay type: functional
# Staphylococcus aureus [23] = experiment: Antibacterial activity against methicillin-resistant Staphylococcus aureus ATCC 43300 infected in Albino guiena pig assessed as no. of culture-negative cage fluid samples at 75 mg/kg measured on day 10 postinfection; assay type: functional; method in brief: as §4
# Staphylococcus aureus [24] = experiment: Antibacterial activity against methicillin-resistant Staphylococcus aureus ATCC 43300 infected in Albino guiena pig assessed as decrease in planktonic bacterial counts in cage fluid at 25 mg/kg measured on day 4 postinfection; assay type: functional; method in brief: as §2
# [25] = AUC (0 to 24 hrs) in cage fluid of Albino guiena pig at 50 mg/kg, ip; assay type: ADME, organism-based, Cavia porcellus; parameters: time < 24 hr, dose 50 mg/kg, route intraperitoneal; conditions: guinea pig
# [26] = Cmin in cage fluid of Albino guiena pig at 50 mg/kg, ip after 12 hrs; assay type: ADME, organism-based, Cavia porcellus; parameters: dose 50 mg/kg, route intraperitoneal; conditions: guinea pig, read-out: Cmin; method in brief: as §3
# [27] = AUC (0 to 24 hrs) in cage fluid of Albino guiena pig at 75 mg/kg, ip; assay type: ADME, organism-based, Cavia porcellus; parameters: time < 24 hr, dose 75 mg/kg, route intraperitoneal; conditions: guinea pig
# [28] = Half life in cage fluid of Albino guiena pig at 75 mg/kg, ip; conditions: guinea pig
# Staphylococcus aureus [29] = experiment: Antibacterial activity against methicillin-resistant Staphylococcus aureus ATCC 43300 infected in Albino guiena pig assessed as cure rate at 75 mg/kg measured on day 4 postinfection; assay type: functional, organism-based; parameters: dose 75 mg/kg; method in brief: as §1
# Staphylococcus aureus [30] = experiment: Antibacterial activity against methicillin-resistant Staphylococcus aureus ATCC 43300 infected in Albino guiena pig assessed as no. of culture-negative cage fluid samples at 25 mg/kg measured on day 10 postinfection; assay type: functional; method in brief: as §4
# [31] = Cmax in cage fluid of Albino guiena pig at 75 mg/kg, ip after 3 hrs; assay type: ADME, organism-based, Cavia porcellus, Interstitial fluid; parameters: dose 75 mg/kg, route intraperitoneal; conditions: guinea pig; method in brief: as §3
# Staphylococcus aureus [32] = experiment: Antibacterial activity against methicillin-resistant Staphylococcus aureus ATCC 43300 infected in Albino guiena pig assessed as decrease in planktonic bacterial counts in cage fluid at 75 mg/kg measured on day 4 postinfection; assay type: functional; method in brief: as §2
# Staphylococcus aureus [33] = experiment: Antibacterial activity against 1 x10'6 to 5 x10^6 CFU/ml methicillin-resistant Staphylococcus aureus ATCC 43300 assessed as effect on bacterial count at MIC after 24 hrs by time kill study; assay type: functional, organism-based
# Method in brief: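 MRSA inoculum of 1 × 10^6 to 5 × 10^6 CFU/ml in 10 ml Mueller-Hinton broth. Drug at 1× and 4× MIC; drug-free growth control. Incubated at 37°C. Aliquots plated on Mueller-Hinton agar at 0, 6 and 24 h. Quantification limit 200 CFU/ml. Mean log10 CFU/ml reduction ± SD.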
# Staphylococcus aureus [34] = experiment: Antibacterial activity against methicillin-resistant Staphylococcus aureus ATCC 43300 infected in Albino guiena pig assessed as decrease in planktonic bacterial counts in cage fluid at 50 mg/kg after measured on day 10 postinfection; assay type: functional; method in brief: as §2
compound,measurement,setting,value
CC(=O)NC[C@H]1CN(c2ccc(N3CCOCC3)c(F)c2)C(=O)O1 [LINEZOLID],Activity,Staphylococcus aureus [1],inactive
same,AUC(0-t) at 24 h,[2],87.8 µg·h/mL
same,Activity,Staphylococcus aureus [3],Active
same,MBC,Staphylococcus aureus [4],> 20 mg/L
same,concentration at 12 h,[5],2.5 µg/mL
same,Cmax,[6],6.8 µg/mL
same,Activity,Staphylococcus aureus [7],25%
same,Cmax,[8],12.7 µg/mL
same,Activity,Staphylococcus aureus [9],17%
same,Tmax,[10],3 h
same,Activity,Staphylococcus aureus [11],inactive
same,half-life,[12],6.8 h
same,half-life,[13],3.5 h
same,log10CFU/ml,Staphylococcus aureus [14],4.5
same,Tmax,[15],3.3 h
same,MIC,Staphylococcus aureus [16],2.5 mg/L
same,Tmax,[17],2.8 h
same,concentration at 12 h,[18],3 µg/mL
same,Activity,Staphylococcus aureus [19],0%
same,log10CFU/ml,Staphylococcus aureus [20],5.1
same,Activity,Staphylococcus aureus [21],8%
same,MBC,Staphylococcus aureus [22],> 20 mg/L
same,Activity,Staphylococcus aureus [23],17%
same,log10CFU/ml,Staphylococcus aureus [24],4.5
same,AUC(0-t) at 24 h,[25],119 µg·h/mL
same,concentration at 12 h,[26],3.7 µg/mL
same,AUC(0-t) at 24 h,[27],126 µg·h/mL
same,half-life,[28],2.6 h
same,Activity,Staphylococcus aureus [29],inactive
same,Activity,Staphylococcus aureus [30],0%
same,Cmax,[31],18.1 µg/mL
same,log10CFU/ml,Staphylococcus aureus [32],4.6
same,Activity,Staphylococcus aureus [33],inactive
same,log10CFU/ml,Staphylococcus aureus [34],7.1
